Results from different studies.
Converted amounts (≈) assume the structure as drawn.

SMILES	tested on	test	setting	measurement	value
C[C@H](Nc1ccc2c(c1)OCCn1cc(N3C(=O)OC[C@H]3C(F)F)nc1-2)C(N)=O	KYSE-510	cell growth or viability, ATP luminescence	5 days	EC50	87.8 nM
NCCC(=O)Nc1ccc(/N=c2\cc(-c3ccc4c(c3)OCO4)oc3ccccc23)cc1	HCT-116	cell growth or viability, CCK-8	1 µM	inhibition	12.2%
CCOc1ccc(Nc2c3c(nc4ccccc24)CCC3)cc1	Leishmania infantum	parasite growth, MTT	promastigote	IC50	640 nM
CC1(C)S[C@@H]2[C@H](NC(=O)[C@H](N)c3ccccc3)C(=O)N2[C@H]1C(=O)O	Streptococcus pyogenes	microbial growth	clinical isolate	MIC90	0.5 µg/mL (≈ 1.43 µM)
C[C@@H]1O[C@@H](OC[C@H]2O[C@@H](Oc3c(-c4ccc(O)c(O)c4)oc4cc(O)cc(O)c4c3=O)[C@H](O)[C@@H](O)[C@@H]2O)[C@H](O)[C@H](O)[C@H]1O	Streptococcus mutans	microbial killing, broth dilution		MBC	400 µg/mL (≈ 655 µM)
c1ccc(Oc2ccc(Nc3c4c(nc5ccccc35)CCC4)cc2)cc1	Leishmania infantum	parasite growth, MTT	promastigote	IC50	530 nM
C=C[C@]1(C)C[C@@H](OC(=O)CS[C@@H]2C[C@H]3CC[C@@H](C2)N3C)[C@]2(C)[C@H](C)CC[C@]3(CCC(=O)[C@H]32)[C@@H](C)[C@@H]1O	Streptococcus pyogenes	microbial growth	clinical isolate	MIC90	0.0312 µg/mL (≈ 0.0604 µM)
O=c1oc2c(O)c(O)cc3c(=O)oc4c(O)c(O)cc1c4c23	Streptococcus mutans	microbial growth, broth dilution	24 h	MIC	100 µg/mL (≈ 331 µM)
COc1ccc(NC(=O)NCc2cn(Cc3ccc(C)cc3)nn2)cc1	PC-9	cell growth or viability, CCK-8	50 µM, 72 h	viability	113%
C[C@H](N)C(=O)Nc1ccccc1/N=c1\cc(-c2ccc3c(c2)OCCO3)oc2cc(F)ccc12	HCT-116	cell growth or viability, CCK-8	1 µM	inhibition	5.4%
Cc1nc(Nc2ncc(C(=O)Nc3c(C)cccc3Cl)s2)cc(N2CC[C@H](O)C2)n1	DOHH-2	cell growth or viability, ATP luminescence	10 µM, 72 h	inhibition	86%
NCCCC(=O)Nc1ccccc1/N=c1\cc(-c2ccc3c(c2)OCO3)oc2ccccc12	HCT-116	cell growth or viability, CCK-8	1 µM	inhibition	6.97%
O=C1OC[C@H]2OC(O)[C@H](O)[C@@H](O)[C@@H]2OC(=O)c2cc(O)c(O)c(O)c2-c2c(O)c(O)c3oc(=O)c4c(c(O)c(O)c5oc(=O)c2c3c54)-c2c1cc(O)c(O)c2O (mixture of isomers)	Streptococcus mutans	microbial growth, disc diffusion	500 µg/disc	inhibition zone	15 mm
COCCC(=O)Nc1ccccc1/N=c1\cc(-c2ccc3c(c2)OCO3)oc2ccccc12	HCT-116	cell growth or viability, CCK-8	1 µM	inhibition	7.96%
O=C(O[C@@H]1O[C@@H]2COC(=O)c3cc(O)c(O)c(O)c3-c3c(cc(O)c(O)c3O)C(=O)O[C@H]([C@H]1O)[C@@H]2O)c1cc(O)c(O)c(O)c1	Streptococcus mutans	microbial growth, broth dilution	24 h	MIC	200 µg/mL (≈ 315 µM)
CC(=O)NC[C@H]1CN(c2ccc(N3CCOCC3)c(F)c2)C(=O)O1	Streptococcus pyogenes	microbial growth	clinical isolate	MIC90	2 µg/mL (≈ 5.93 µM)
NCCCCC(=O)Nc1ccccc1/N=c1\cc(-c2ccc3c(c2)OCO3)oc2ccccc12	HCT-116	cell growth or viability, CCK-8	1 µM	inhibition	3.02%
Oc1cc(O)c2c(c1)O[C@H](c1cc(O)c(O)c(O)c1)[C@@H](O)C2	Streptococcus mutans	microbial killing, broth dilution		MBC	400 µg/mL (≈ 1310 µM)
C[C@@H]1[C@H](O)[C@@H](C)/C=C/C=C/C=C/C=C/C=C/C=C/C=C/[C@H](O[C@@H]2O[C@H](C)[C@@H](O)[C@H](N)[C@@H]2O)C[C@@H]2O[C@](O)(C[C@@H](O)C[C@@H](O)[C@H](O)CC[C@@H](O)C[C@@H](O)CC(=O)O[C@H]1C)C[C@H](O)[C@H]2C(=O)O	Leishmania infantum	parasite growth, MTT	promastigote	EC50	1500 nM
